BindingDB's records for doi:10.1021/jm970328b (University of Minnesota, 1997)
Where a SMILES comes first, the peptide text is derived from it.

Legend:
D(2) dopamine receptor [1] = target: T1, D(2) dopamine receptor (Bos taurus, UniProt P20288); assay: Inhibitory constant of compound in absence of Gpp(NH)p calculated for the high affinity components of the [3H]spiroperidol binding to Dopamine receptor D2
Summary of the method: (§1)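 Bovine striatal membranes (150-200 µg protein) were incubated with 0.2 nM [3H]spiroperidol and varying N-propylnorapomorphine, with or without 100 µM Gpp(NH)p and 100 nM peptidomimetic, plus 50 nM ketanserin, for 1 h at 22 °C, then GF/B filtered. Nonspecific binding was set with 1.0 µM (+)-butaclamol. A two-site fit gave high/low-affinity fractions; Ki values came via Cheng-Prusoff. Mean ± SEM of 3-4 experiments.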

D(2) dopamine receptor [2] = target: T1, D(2) dopamine receptor; assay: Inhibitory constant of compound in presence of Gpp(NH)p calculated for the low affinity components of the [3H]spiroperidol binding to Dopamine receptor D2; summary of the method: as §1
D(2) dopamine receptor [3] = target: T1, D(2) dopamine receptor; assay: Inhibitory constant of compound in presence of Gpp(NH)p (Pre treated with 1 nM) calculated for the high affinity components of the [3H]spiroperidol binding to Dopamine receptor D2
D(2) dopamine receptor [4] = target: T1, D(2) dopamine receptor; assay: Inhibitory constant of compound in presence of Gpp(NH)p calculated for the high affinity components of the [3H]spiroperidol binding to Dopamine receptor D2; summary of the method: as §1
D(2) dopamine receptor [5] = target: T1, D(2) dopamine receptor; assay: Inhibitory constant of compound in absence of Gpp(NH)p calculated for the low affinity components of the [3H]spiroperidol binding to Dopamine receptor D2; summary of the method: as §1
D(2) dopamine receptor [6] = target: T1, D(2) dopamine receptor; assay: Inhibitory constant of compound in absence of Gpp(NH)p (Pre treated with 1 nM) calculated for the high affinity components of the [3H]spiroperidol binding to Dopamine receptor D2
D(2) dopamine receptor [7] = target: T1, D(2) dopamine receptor; assay: Inhibitory constant of compound in presence of Gpp(NH)p (Pre treated with 100 nM) calculated for the low affinity components of the [3H]spiroperidol binding to Dopamine receptor D2; summary of the method: as §1
D(2) dopamine receptor [8] = target: T1, D(2) dopamine receptor; assay: Inhibitory constant of compound in presence of Gpp(NH)p (Pre treated with 100 nM) calculated for the high affinity components of the [3H]spiroperidol binding to Dopamine receptor D2; summary of the method: as §1
D(2) dopamine receptor [9] = target: T1, D(2) dopamine receptor; assay: Inhibitory constant of compound in absence of Gpp(NH)p (Pre treated with 100 nM) calculated for the high affinity components of the [3H]spiroperidol binding to Dopamine receptor D2; summary of the method: as §1
D(2) dopamine receptor [10] = target: T1, D(2) dopamine receptor; assay: Inhibitory constant of compound in absence of Gpp(NH)p (Pretreated with 100 nM) calculated for the high affinity components of the [3H]spiroperidol binding to Dopamine receptor D2; summary of the method: as §1
D(2) dopamine receptor [11] = target: T1, D(2) dopamine receptor; assay: Inhibitory constant of compound in absence of Gpp(NH)p (Pre treated with 1 uM) calculated for the high affinity components of the [3H]spiroperidol binding to Dopamine receptor D2
D(2) dopamine receptor [12] = target: T1, D(2) dopamine receptor; assay: Inhibitory constant of compound in presence of Gpp(NH)p (Pre treated with 1 uM) calculated for the high affinity components of the [3H]spiroperidol binding to Dopamine receptor D2
D(2) dopamine receptor [13] = target: T1, D(2) dopamine receptor; assay: Percentage of receptor in the high affinity form for the compound to Dopamine receptor D2 in absence of Gpp(NH)p (pre treated with 1 uM)

T1 sequence (P20288 whole entry): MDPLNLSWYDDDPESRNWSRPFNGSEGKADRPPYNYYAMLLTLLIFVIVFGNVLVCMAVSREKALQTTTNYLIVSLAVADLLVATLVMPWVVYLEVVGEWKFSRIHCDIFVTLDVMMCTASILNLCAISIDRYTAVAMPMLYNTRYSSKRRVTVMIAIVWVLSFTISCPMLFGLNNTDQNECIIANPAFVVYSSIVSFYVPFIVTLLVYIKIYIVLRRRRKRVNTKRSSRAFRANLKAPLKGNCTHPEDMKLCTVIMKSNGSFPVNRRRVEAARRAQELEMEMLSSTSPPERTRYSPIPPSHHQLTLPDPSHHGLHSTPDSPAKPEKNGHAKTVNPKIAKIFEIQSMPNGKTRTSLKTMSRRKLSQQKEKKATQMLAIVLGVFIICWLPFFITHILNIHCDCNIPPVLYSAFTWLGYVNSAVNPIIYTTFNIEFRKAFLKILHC

NC(=O)CN1CCC(N2CC(=O)N3CCC[C@H]3C2=O)C1=O (stereo partly drawn) [2-[3-((2R,8aS)-1,4-Dioxo-hexahydro-pyrrolo[1,2-a]pyrazin-2-yl)-2-oxo-pyrrolidin-1-yl]-acetamide]
Ki (D(2) dopamine receptor [1]): 0.08 nM
Ki (D(2) dopamine receptor [2]): 50 nM
Ki (D(2) dopamine receptor [3]): 0.05 nM
Ki (D(2) dopamine receptor [4]): 0.19 nM
Ki (D(2) dopamine receptor [5]): 69 nM
Ki (D(2) dopamine receptor [6]): 0.02 nM

NC(=O)[C@H]1CS[C@@H]2CC(N3CC(=O)N4CCC[C@H]4C3=O)C(=O)N12 (stereo partly drawn) [(3S,7aR)-6-((2R,8aS)-1,4-Dioxo-hexahydro-pyrrolo[1,2-a]pyrazin-2-yl)-5-oxo-hexahydro-pyrrolo[2,1-b]thiazole-3-carboxylic acid amide]
Ki (D(2) dopamine receptor [1]): 0.098 nM
Ki (D(2) dopamine receptor [7]): 106 nM
Ki (D(2) dopamine receptor [2]): 183 nM
Ki (D(2) dopamine receptor [8]): 0.067 nM
Ki (D(2) dopamine receptor [4]): 0.14 nM
Ki (D(2) dopamine receptor [5]): 171 nM
Ki (D(2) dopamine receptor [9]): 0.066 nM

CC(C)C[C@@H](C(=O)NCC(N)=O)N1CC(=O)N2CCC[C@H]2C1=O [(S)-2-((S)-1,4-Dioxo-hexahydro-pyrrolo[1,2-a]pyrazin-2-yl)-4-methyl-pentanoic acid carbamoylmethyl-amide]
Ki (D(2) dopamine receptor [1]): 0.08 nM
Ki (D(2) dopamine receptor [7]): 104 nM
Ki (D(2) dopamine receptor [2]): 172 nM
Ki (D(2) dopamine receptor [8]): 0.08 nM
Ki (D(2) dopamine receptor [4]): 0.12 nM
Ki (D(2) dopamine receptor [5]): 120 nM
Ki (D(2) dopamine receptor [10]): 0.068 nM

CC(C)C[C@H](NC(=O)[C@@H]1CCCN1)C(=O)NCC(N)=O [L-pro-L-leu-gly-NH2] (H-Pro-Leu-Gly-NH2)
Ki (D(2) dopamine receptor [1]): 0.09 nM
Ki (D(2) dopamine receptor [11]): 0.04 nM
Ki (D(2) dopamine receptor [2]): 60 nM
Ki (D(2) dopamine receptor [12]): 0.06 nM
Ki (D(2) dopamine receptor [4]): 0.13 nM
Ki (D(2) dopamine receptor [5]): 73 nM
percent high-affinity form (D(2) dopamine receptor [13]): 61 nM
